Screens deposited in PubChem by several laboratories.
Sampled rows, rich in hits. Any-hit rate of the full collection: about 2.2%.
PPC-1+TRAIL kill = kills PPC-1 cancer cells in the presence of TRAIL; cell killing (% activity), % at 4 µM or 5 µM; PPC-1 cells + TRAIL, ATPLite viability luminescence; 0.41% of 220,000 active;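 active = cell killing above 50% in the first pass at 4 µM, then a duplicate retest at 5 µM averaging 50% or more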
APP 5'UTR act = APP 5'UTR luciferase reporter activation; 1% of 190,000 active; SH-SY5Y APP 5'UTR luciferase reporter, luminescence; zero percent = DMSO vehicle wells; AID 1276; activation, % at 2 µM;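 active = activation above a set limit, based on mean plus 3 SD of controls, cut at about 140% in these data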
FLuc inh counter = Photinus pyralis luciferase inhibition counter-screen; P08659; ATPLite firefly luciferase biochemical luminescence, 10 min; inhibition, % at 10 µM; 1.5% of 200,000 active; AID 1006;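 active = inhibition above about 50% when tested at 10 µM, limit read from the data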
Target sequence (P08659 whole entry, looked up): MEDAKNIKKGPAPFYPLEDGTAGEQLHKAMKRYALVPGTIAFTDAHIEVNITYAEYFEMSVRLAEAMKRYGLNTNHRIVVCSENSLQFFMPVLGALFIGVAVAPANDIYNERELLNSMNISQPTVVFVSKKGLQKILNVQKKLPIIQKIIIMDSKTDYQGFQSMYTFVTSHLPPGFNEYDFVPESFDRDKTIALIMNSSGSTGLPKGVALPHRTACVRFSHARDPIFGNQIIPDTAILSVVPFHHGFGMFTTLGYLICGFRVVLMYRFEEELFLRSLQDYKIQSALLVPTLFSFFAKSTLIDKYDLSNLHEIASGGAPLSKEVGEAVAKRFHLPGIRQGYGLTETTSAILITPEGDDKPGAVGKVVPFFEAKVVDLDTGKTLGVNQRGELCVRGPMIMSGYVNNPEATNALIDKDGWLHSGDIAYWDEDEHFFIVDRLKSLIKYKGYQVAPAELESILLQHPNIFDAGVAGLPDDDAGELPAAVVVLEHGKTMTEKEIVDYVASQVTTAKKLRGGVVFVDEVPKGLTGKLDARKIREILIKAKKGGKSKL
TRAIL sens C8 = caspase-8 TRAIL sensitization | 1% of 360,000 active | NB7+C8 cells + TRAIL, ATPlite viability luminescence | inhibition (viability loss, TRAIL sensitization), % at 10 µM | AID 624354;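 active = compounds causing at least 50% loss of cell viability in the single-dose screen, relative to plate controls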
FLuc stim CS = affects firefly luciferase, flagging false hits in luciferase stimulation screens; P08659; ATPlite luciferase biochemical, luminescence, 10 min; 0 = ATP-free wells, 1 = DMSO control; activation factor at 10 µM; 200,000 tested, under 10 active; AID 1027;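 active = luciferase activation factor, scaled between plate controls, of at least 2 with compound at 10 µM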
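Material: Luciferase/luciferin reagent mix | Doses: Test compounds dosed from 2 mM stocks in 100% DMSO | Timing: 10 min incubation after luciferase reagent addition, room temperature | Measured by: Luminescence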
NF-kB expr up = NF-kB expression increase, human neuronal cells. NF-kB reporter expression; stronger effect = higher value. fold change at 12.5 µM. 1.6% of 190,000 active. AID 1239; in the data active = fold change above about 3.3
Large screens that a line does not name were inactive.

COCCNC(=S)N/N=C(\C)c1ccccc1OC	none
Nc1nc(N)c2cc(S(=O)(=O)c3ccc4ccccc4c3)ccc2n1	TRAIL sens C8 72.3 (no result: PPC-1+TRAIL kill, APP 5'UTR act, FLuc inh counter, FLuc stim CS, NF-kB expr up)
CCOC(=O)N=Nc1c(O)n(CC(=O)OC)c2ccccc12	none
Cc1c(C(=O)NC(=S)Nc2ccc(NC(=O)c3cccs3)cc2)oc2ccccc12	none (no result: PPC-1+TRAIL kill, APP 5'UTR act, FLuc inh counter, FLuc stim CS, NF-kB expr up)
COc1ccc(-c2noc(N3CCCC(C(=O)Nc4ccc(C(C)=O)cc4)C3)n2)cc1 (stereo unspecified)	none (no result: PPC-1+TRAIL kill, APP 5'UTR act, FLuc inh counter, FLuc stim CS, NF-kB expr up)
N/C(=N\OC(=O)CCC1CCCC1)c1ccccc1	FLuc inh counter 87.6
O=C(CCl)N1N=C(c2cccs2)CC1c1ccco1 (stereo unspecified)	TRAIL sens C8 90.7
COc1cccc(C(=O)O/N=C(\C)c2cnccn2)c1	FLuc inh counter 65.2
Cn1c(-c2ccccc2)c(C(=O)CCl)c2ccccc21	TRAIL sens C8 92.3
Cc1onc(-c2ccccc2)c1NC(=O)N(CCC(=O)O)Cc1ccccc1	none (no result: APP 5'UTR act, FLuc inh counter, FLuc stim CS, NF-kB expr up)
CCCSc1cc(NCCOC(=O)CCC)c([N+](=O)[O-])c2nonc12	none
COc1ccc(/C=N/Nc2nc3ccccc3c(=O)n2-c2ccccc2)cc1OC	FLuc inh counter 69.3, TRAIL sens C8 52.6
COCCn1c(N)c(N(Cc2ccccc2)C(=O)C(C)Oc2ccc(Br)cc2)c(=O)[nH]c1=O (stereo unspecified)	none (no result: PPC-1+TRAIL kill, APP 5'UTR act, FLuc inh counter, FLuc stim CS, NF-kB expr up)
Cc1c(C(=O)OCCOc2ccccc2)[nH]c2c1C(=O)CCC2	NF-kB expr up 3.53
C#CCOCCOCCOCCNc1nc(N2CCN(C(=O)[C@H](CCC(=O)O)n3cc(C(N)CC(C)C)nn3)CC2)nc(N2CCN(C(=O)[C@H](Cc3ccc(O)cc3)n3cc(C(N)[C@H](C)CC)nn3)CC2)n1 (stereo partly specified)	none (no result: TRAIL sens C8)
Cc1onc(-c2ccccc2Cl)c1C(=O)NC(=S)Nc1ccc(C(C)(C)C)cc1	none (no result: APP 5'UTR act, FLuc inh counter, FLuc stim CS, NF-kB expr up)
O=C(Nc1ccc(NC(=O)c2ccccc2)c2ccccc12)c1ccccc1	none (no result: PPC-1+TRAIL kill, APP 5'UTR act, FLuc inh counter, FLuc stim CS, NF-kB expr up)
O=C1C(Cl)=C(NCc2cccnc2)C(=O)c2ccccc21	TRAIL sens C8 80.0 (no result: PPC-1+TRAIL kill, APP 5'UTR act, FLuc inh counter, FLuc stim CS, NF-kB expr up)
CCn1cnc2cc(NC(=O)c3ccco3)ccc21	FLuc inh counter 66.3
Cc1ccccc1NC(=O)c1nc(S(C)(=O)=O)ncc1Cl	none (no result: PPC-1+TRAIL kill, APP 5'UTR act, FLuc inh counter, FLuc stim CS, NF-kB expr up)
Cc1nc2cc(NC(=O)c3ccco3)ccc2n1C	TRAIL sens C8 50.6 (no result: PPC-1+TRAIL kill, APP 5'UTR act, FLuc inh counter, FLuc stim CS, NF-kB expr up)
COc1ccc(C(=O)O/N=C(\N)c2ccc(OC)c(OC)c2)cc1	TRAIL sens C8 61.5 (no result: PPC-1+TRAIL kill, APP 5'UTR act, FLuc inh counter, FLuc stim CS, NF-kB expr up)
COc1ccc(C2=NOC(CNC(N)=S)C2)cc1 (stereo unspecified)	NF-kB expr up 4.29
CCN1CCN(C2=C(NS(=O)(=O)c3ccc(C)cc3)C(=O)c3ccccc3C2=O)CC1	TRAIL sens C8 52.0 (no result: PPC-1+TRAIL kill, APP 5'UTR act, FLuc inh counter, FLuc stim CS, NF-kB expr up)
c1ccc(-c2nnc(-c3ccccc3)o2)cc1	APP 5'UTR act 163.4, NF-kB expr up 4.59
CCOc1ccc(-n2nnnc2-c2nc3ccccc3s2)cc1	TRAIL sens C8 63.2
COC(=O)c1ccc(NC(=O)c2ccc3c(c2)OCO3)cc1	none
COc1ccccc1-c1nnc(-c2ccc(N3CCOCC3)cc2)o1	none
Cc1ccccc1-n1c(C)nnc1SCc1nc2ccccc2s1	APP 5'UTR act 141.3
COc1cccc(CN=C2Nc3ccccc3CS2)c1	NF-kB expr up 3.94
CCc1ccc2oc(-c3cc(N)ccc3O)nc2c1	APP 5'UTR act 186.9, FLuc inh counter 88.3, TRAIL sens C8 65.4, NF-kB expr up 4.02
CCC(=O)OCC(=O)N=c1sccn1Cc1ccccc1Cl	none (no result: PPC-1+TRAIL kill, APP 5'UTR act, FLuc inh counter, FLuc stim CS, NF-kB expr up)
CCOc1ccc(Cl)cc1-c1cc(C(=O)Nc2ccc(F)cc2)[nH]n1	none (no result: PPC-1+TRAIL kill, APP 5'UTR act, FLuc inh counter, FLuc stim CS, NF-kB expr up)
Cc1ccc(C)c(C(=O)CCC(=O)Nc2ccc(N3CCN(C)CC3)cc2C)c1	none (no result: PPC-1+TRAIL kill, APP 5'UTR act, FLuc inh counter, FLuc stim CS, NF-kB expr up)
CCn1c(C)nc2cc(C(=O)OC)ccc21	none (no result: PPC-1+TRAIL kill)
COc1cc(/C=N/Nc2nc3ccccc3[nH]c2=O)ccc1O	FLuc inh counter 50.0
CC(=O)c1c(C)[nH]c(C(=O)OCCOc2ccccc2)c1C	APP 5'UTR act 212.0
CCc1ccc(C2=NN(C(C)=O)C(c3ccco3)C2)cc1 (stereo unspecified)	APP 5'UTR act 144.2, NF-kB expr up 4.74
Cc1cc(C)c(NC(=S)NC(=O)c2ccccc2)cc1C	none (no result: PPC-1+TRAIL kill, APP 5'UTR act, FLuc inh counter, FLuc stim CS, NF-kB expr up)
Nc1nc(CSc2ncn(-c3ccccc3)n2)cs1	none
CCc1ccc2oc(-c3cc(N)ccc3Cl)nc2c1	APP 5'UTR act 160.0, FLuc inh counter 56.5, TRAIL sens C8 47.0
O=C(Nc1ccccc1-c1ccccc1)c1ccc(Cl)c([N+](=O)[O-])c1	PPC-1+TRAIL kill 94
COCCNC(=O)CN(C(=O)CCC(=O)Nc1ccccn1)c1ccc(C)cc1C	none (no result: PPC-1+TRAIL kill, APP 5'UTR act, FLuc inh counter, FLuc stim CS, NF-kB expr up)
Cc1ccc(O)c(-c2cc(-c3ccc(F)cc3)no2)c1	TRAIL sens C8 68.9 (no result: PPC-1+TRAIL kill, APP 5'UTR act, FLuc inh counter, FLuc stim CS, NF-kB expr up)
Cc1cccc(NC(=O)c2ccc3c(c2)OCCO3)c1C	none (no result: PPC-1+TRAIL kill, APP 5'UTR act, FLuc inh counter, FLuc stim CS, NF-kB expr up)
O=C(C[C@H]1CC[C@@H](NC(=O)Cc2cccnc2)[C@@H](CO)O1)NCc1ccc2c(c1)OCO2	none (no result: PPC-1+TRAIL kill, APP 5'UTR act, FLuc inh counter, FLuc stim CS, NF-kB expr up)
C=CCNC(=S)NNC(=O)COc1ccc2cc(Br)ccc2c1	NF-kB expr up 3.39
Cc1cc(C)nc(-n2nc(C)c(Sc3ccc(F)cc3)c2N)n1	APP 5'UTR act 165.4
Cc1ccc(C(=O)O/N=C(\N)Cc2cccs2)cc1[N+](=O)[O-]	none (no result: PPC-1+TRAIL kill, APP 5'UTR act, FLuc inh counter, FLuc stim CS, NF-kB expr up)
CCc1ccc2oc(-c3cc(N)cc(C)c3O)nc2c1	FLuc inh counter 61.9
O=C(/C=C/c1ccccc1)NC(=S)NNC(=O)Cc1cccs1	none
COc1ccc(C(=O)O/N=C(/c2ccccc2)c2ccncc2)cc1	none
O=S(=O)(c1ccc(Nc2ccc(-c3ccc4c(c3)OCCO4)nn2)cc1)N1CCCC1	none
